ChEMBL document CHEMBL4699494, “Design, synthesis and evaluation of novel indirubin-based N-hydroxybenzamides, N-hydroxypropenamides and N-hydroxyheptanamides as histone deacetylase inhibitors and antitumor agents” (Bioorg Med Chem Lett, 2020)
Structures can show the parent of a compound that is named as a salt. Active and inactive are the calls of the source. No cut-off for these calls is given here.

Legend:
[1] = system: NCI-H23; experiment: Cytotoxicity against human NCI-H23 cells by colorimetric method; assay type: functional, cell-based
[2] = system: NCI-H23; experiment: Potency index, ratio of adriamycin IC50 to compound IC50 for human NCI-H23 cells by colorimetric method; assay type: functional
In short: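 Growth inhibition of cancer cells read by a colorimetric method with slight modifications. IC50 is the concentration giving 50% reduction in cell growth, computed by the Probits method and averaged over three independent experiments. The index is the reference drug's IC50 divided by the compound's IC50 in the same cell line.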

[3] = target: Histone deacetylase; experiment: Inhibition of HDAC in human HeLa nuclear extract using fluoroscence-labeled acetylated peptide as substrate by fluorometric assay; assay type: subcellular, Nucleus
[4] = system: PC-3; experiment: Cytotoxicity against human PC3 cells by colorimetric method; assay type: functional, cell-based
[5] = system: SW-620; experiment: Cytotoxicity against human SW620 cells by colorimetric method; assay type: functional, cell-based
[6] = target: T1, Protein deacetylase HDAC6 (Homo sapiens, UniProt Q9UBN7); experiment: Inhibition of HDAC6 (unknown origin)
T1 sequence (Q9UBN7 whole entry): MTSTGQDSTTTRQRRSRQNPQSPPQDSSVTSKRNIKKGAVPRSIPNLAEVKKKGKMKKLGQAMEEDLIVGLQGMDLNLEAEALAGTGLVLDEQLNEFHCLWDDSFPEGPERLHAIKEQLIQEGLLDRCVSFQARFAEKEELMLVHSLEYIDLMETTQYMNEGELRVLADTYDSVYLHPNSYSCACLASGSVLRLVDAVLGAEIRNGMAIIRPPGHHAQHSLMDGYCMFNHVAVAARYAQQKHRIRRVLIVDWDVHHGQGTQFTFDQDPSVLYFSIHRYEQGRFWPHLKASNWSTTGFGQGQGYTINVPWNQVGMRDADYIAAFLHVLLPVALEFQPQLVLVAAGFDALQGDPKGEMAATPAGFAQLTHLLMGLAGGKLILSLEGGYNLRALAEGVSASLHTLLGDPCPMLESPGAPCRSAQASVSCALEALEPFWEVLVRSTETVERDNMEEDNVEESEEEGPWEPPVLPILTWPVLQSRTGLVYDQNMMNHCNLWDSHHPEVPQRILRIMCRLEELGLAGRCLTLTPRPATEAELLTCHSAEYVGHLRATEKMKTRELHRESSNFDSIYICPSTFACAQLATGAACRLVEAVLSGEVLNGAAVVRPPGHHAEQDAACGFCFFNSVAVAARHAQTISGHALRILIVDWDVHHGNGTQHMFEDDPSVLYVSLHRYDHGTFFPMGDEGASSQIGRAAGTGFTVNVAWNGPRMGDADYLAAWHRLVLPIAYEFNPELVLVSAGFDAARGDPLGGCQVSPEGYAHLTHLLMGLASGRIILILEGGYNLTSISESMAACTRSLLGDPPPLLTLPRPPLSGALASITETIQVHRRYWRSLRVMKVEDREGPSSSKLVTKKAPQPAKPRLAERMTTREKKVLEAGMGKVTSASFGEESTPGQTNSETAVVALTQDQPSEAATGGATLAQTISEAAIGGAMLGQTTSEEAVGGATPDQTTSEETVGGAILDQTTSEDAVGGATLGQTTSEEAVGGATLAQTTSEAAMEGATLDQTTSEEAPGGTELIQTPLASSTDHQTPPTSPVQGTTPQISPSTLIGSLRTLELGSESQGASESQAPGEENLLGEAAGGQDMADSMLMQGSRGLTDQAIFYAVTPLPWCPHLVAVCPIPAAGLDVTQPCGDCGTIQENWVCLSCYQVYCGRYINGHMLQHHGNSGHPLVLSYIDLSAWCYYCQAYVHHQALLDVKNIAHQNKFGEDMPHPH

[7] = target: Histone deacetylase 2 (Homo sapiens, UniProt Q92769); experiment: Inhibition of HDAC2 (unknown origin)
[8] = system: SW-620; experiment: Induction of apoptosis in human SW620 cells assessed as early apoptotic cells by flow cytometry; assay type: functional, cell-based
[9] = organism: Homo sapiens; experiment: Selectivity index, ratio of IC50 for HDAC2 (unknown origin) to IC50 for HDAC6 (unknown origin)
[10] = system: SW-620; experiment: Induction of cell cycle arrest in human SW-620 cells assessed as accumulation at G0/G1 phase by flow cytometry; assay type: functional, cell-based
[11] = system: SW-620; experiment: Induction of cell cycle arrest in human SW-620 cells assessed as accumulation at S phase by flow cytometry; assay type: functional, cell-based

Sequence of Histone deacetylase 2 (Q92769 whole entry): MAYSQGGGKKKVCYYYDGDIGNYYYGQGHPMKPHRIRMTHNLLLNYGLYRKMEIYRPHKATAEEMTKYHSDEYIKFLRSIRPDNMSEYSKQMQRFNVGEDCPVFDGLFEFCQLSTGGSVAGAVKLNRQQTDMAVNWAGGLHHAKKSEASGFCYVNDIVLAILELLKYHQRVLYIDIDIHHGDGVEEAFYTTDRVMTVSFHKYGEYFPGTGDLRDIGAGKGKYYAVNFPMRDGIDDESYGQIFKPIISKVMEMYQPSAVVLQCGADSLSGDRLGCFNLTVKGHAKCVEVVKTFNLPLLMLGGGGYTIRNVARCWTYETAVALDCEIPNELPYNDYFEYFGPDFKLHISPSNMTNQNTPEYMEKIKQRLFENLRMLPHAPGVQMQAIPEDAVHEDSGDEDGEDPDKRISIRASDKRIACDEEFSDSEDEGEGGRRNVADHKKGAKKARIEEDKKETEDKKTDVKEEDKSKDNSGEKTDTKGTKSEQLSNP

Structure (SMILES) | IC50 [1] [nM] | Ratio IC50 [2] | IC50 [3] [nM] | IC50 [4] [nM] | IC50 [5] [nM] | IC50 [6] [nM] | IC50 [7] [nM] | Activity [8] | Ratio IC50 [9] | Activity [10] | Activity [11]
O=C(/C=C/c1ccc(CN2C(=O)/C(=C3\Nc4ccccc4\C3=N/O)c3cccc(Cl)c32)cc1)NO | 50 | <=10 | 604 | 90 | 60 |  |  |  |  |  | 
Cc1ccc2c(c1)/C(=C1/Nc3ccccc3/C1=N\O)C(=O)N2Cc1ccc(C(=O)NO)cc1 | 10 | <=10 | 5 | 90 | 30 | 20 | 21 |  |  |  | 
O=C(/C=C/c1ccc(CN2C(=O)/C(=C3\Nc4ccccc4\C3=N/O)c3cc(Br)ccc32)cc1)NO | 9 | <=10 | 183 | 90 | 60 |  |  |  |  |  | 
O=C1Nc2ccccc2/C1=C1/Nc2ccccc2/C1=N\O | 11200 |  |  | 15800 | 13500 |  |  |  |  |  | 
COc1ccc2c(c1)/C(=C1/Nc3ccccc3/C1=N\O)C(=O)N2Cc1ccc(C(=O)NO)cc1 | 90 | <=10 | 25 | 30 | 40 | 30 | 31 |  |  |  | 
O=C(CCCCCCN1C(=O)/C(=C2\Nc3ccccc3\C2=N/O)c2ccccc21)NO | 90 | <=10 | 22 | 50 | 90 |  |  | Active |  |  | 
O=C(NO)c1ccc(CN2C(=O)/C(=C3\Nc4ccccc4\C3=N/O)c3cc(F)ccc32)cc1 | 30 | <=10 | 218 | 50 | 20 | 43 | 194 |  | 4.5 |  | 
O=C(CCCCCCN1C(=O)/C(=C2\Nc3ccccc3\C2=N/O)c2cc(Br)ccc21)NO | 9 | <=10 | 4 | 30 | 90 |  |  |  |  |  | 
Cc1ccc2c(c1)/C(=C1/Nc3ccccc3/C1=N\O)C(=O)N2Cc1ccc(/C=C/C(=O)NO)cc1 | 10 | <=10 | 20 | 60 | 50 |  |  |  |  |  | 
Cc1ccc2c(c1)/C(=C1/Nc3ccccc3/C1=N\O)C(=O)N2CCCCCCC(=O)NO | 10 | <=10 | 18 | 80 | 50 |  |  |  |  |  | 
O=C(CCCCCCN1C(=O)/C(=C2\Nc3ccccc3\C2=N/O)c2cccc(Cl)c21)NO | 50 | <=10 | 7 | 30 | 90 |  |  |  |  |  | 
O=C(CCCCCCC(=O)Nc1ccccc1)NO |  |  |  |  |  |  |  | Active |  |  | 
O=C(CCCCCCN1C(=O)/C(=C2\Nc3ccccc3\C2=N/O)c2cc(Cl)ccc21)NO | 30 | <=10 | 3 | 90 | 60 |  |  |  |  |  | 
O=C(CCCCCCN1C(=O)/C(=C2\Nc3ccccc3\C2=N/O)c2cc(F)ccc21)NO | 8 | <=10 | 14 | 12 | 80 |  |  |  |  |  | 
O=C(NO)c1ccc(CN2C(=O)/C(=C3\Nc4ccccc4\C3=N/O)c3ccccc32)cc1 | 70 | <=10 | 195 | 60 | 70 | 7 | 205 |  | 29 | Active | 
COc1ccc2c(c1)/C(=C1/Nc3ccccc3/C1=N\O)C(=O)N2CCCCCCC(=O)NO | 70 | <=10 | 21 | 50 | 30 |  |  |  |  |  | 
COc1cccc2c1C(=O)c1c(O)c3c(c(O)c1C2=O)C[C@@](O)(C(=O)CO)C[C@@H]3O[C@H]1C[C@H](N)[C@H](O)[C@H](C)O1 [DOXORUBICIN HYDROCHLORIDE] | 90 |  |  | 90 | 90 |  |  |  |  |  | 
O=C(/C=C/c1ccc(CN2C(=O)/C(=C3\Nc4ccccc4\C3=N/O)c3cc(F)ccc32)cc1)NO | 8 | <=10 | 422 | 50 | 50 |  |  |  |  |  | 
O=C(/C=C/c1ccc(CN2C(=O)/C(=C3\Nc4ccccc4\C3=N/O)c3cc(Cl)ccc32)cc1)NO | 7 | <=10 | 318 | 60 | 80 |  |  |  |  |  | 
COc1ccc2c(c1)/C(=C1/Nc3ccccc3/C1=N\O)C(=O)N2Cc1ccc(/C=C/C(=O)NO)cc1 | 50 | <=10 | 5 | 30 | 40 |  |  |  |  |  | 
O=C(NO)c1ccc(CN2C(=O)/C(=C3\Nc4ccccc4\C3=N/O)c3cc(Br)ccc32)cc1 | 7 | <=10 | 39 | 50 | 70 | 24 | 75 |  |  |  | 
O=C(NO)c1ccc(CN2C(=O)/C(=C3\Nc4ccccc4\C3=N/O)c3cccc(Cl)c32)cc1 | 60 | <=10 | 71 | 60 | 90 | 49 | 88 |  |  |  | 
O=C(/C=C/c1ccc(CN2C(=O)/C(=C3\Nc4ccccc4\C3=N/O)c3ccccc32)cc1)NO | 9 | <=10 | 95 | 50 | 50 |  |  | Active |  | Active | Active
O=C(NO)c1ccc(CN2C(=O)/C(=C3\Nc4ccccc4\C3=N/O)c3cc(Cl)ccc32)cc1 | 50 | <=10 | 174 | 50 | 60 | 16 | 187 |  | 11.7 |  | 
